Experimental data as given in ChEMBL document CHEMBL1148278 (J Med Chem, 2004).

Assays:
[1] = target: Saccharomyces cerevisiae; test: Toxicity against Saccharomyces cerevisiae assessed as growth inhibition in complete medium
[2] = target: NAD-dependent histone deacetylase SIR2 (Saccharomyces cerevisiae S288c) (UniProt P06700); test: Selectivity index was reported as the ratio of the MGC to IC50 value
[3] = target: NAD-dependent histone deacetylase SIR2 (Saccharomyces cerevisiae S288c) (UniProt P06700); test: Sirtuin 2 inhibitory activity and was reported as minimum growth-stimulating concentration in Saccharomyces cerevisiae
How it was run: (§1)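 Telomeric-silencing growth assay in S. cerevisiae UCC2210 (adh4::URA3-TEL VII-L), ca. 13 500 cells/well, in synthetic complete medium lacking uracil. Compound at 150 μM to 73 nM final, DMSO ≤2%, 30 °C for about 40–48 h. OD660 read, initial background subtracted. MGC is the concentration giving 10% of the reference maximal growth. Triplicate, ±1 SD.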

[4] = target: NAD-dependent histone deacetylase SIR2 (Saccharomyces cerevisiae S288c) (UniProt P06700); test: In vitro inhibition of sirtuin 2 was evaluated using yeast whole cell lysates at 75 uM; values are per cent of control
[5] = Half-life period was determined; format: ADME
How it was run: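 Hydrolysis followed by HPLC at 280 nm. 100 μM compound, made from 30 mM DMSO stock, in complete medium lacking uracil (pH 4.2-4.3, unadjusted). Half-life derived from the pseudo-first-order hydrolysis rate constant.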

[6] = target: NAD-dependent histone deacetylase SIR2 (Saccharomyces cerevisiae S288c) (UniProt P06700); test: Tested for Sirtuin 2 inhibitory activity and was reported as minimum growth-stimulating concentration in Saccharomyces cerevisiae
How it was run: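 Cell-based telomeric silencing read-out in yeast strain UCC2210 (Mata ppr1 adh4::URA3-TEL VII-L), about 13 500 cells per well, grown in synthetic complete medium lacking uracil. Compounds tested at 150 µM to 73 nM, with at most 2% DMSO. Incubation at 30 °C for about 40–48 h. Growth read as OD660 minus initial background. MGC is the concentration giving 10% of reference maximal growth. Triplicate, ±1 SD.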

[7] = target: NAD-dependent histone deacetylase SIR2 (Saccharomyces cerevisiae S288c) (UniProt P06700); test: Tested for Sir2 inhibitory activity and was reported as minimum growth-stimulating concentration in Saccharomyces cerevisiae
How it was run: as §1

Chain of NAD-dependent histone deacetylase SIR2 (Saccharomyces cerevisiae S288c) (P06700 whole entry): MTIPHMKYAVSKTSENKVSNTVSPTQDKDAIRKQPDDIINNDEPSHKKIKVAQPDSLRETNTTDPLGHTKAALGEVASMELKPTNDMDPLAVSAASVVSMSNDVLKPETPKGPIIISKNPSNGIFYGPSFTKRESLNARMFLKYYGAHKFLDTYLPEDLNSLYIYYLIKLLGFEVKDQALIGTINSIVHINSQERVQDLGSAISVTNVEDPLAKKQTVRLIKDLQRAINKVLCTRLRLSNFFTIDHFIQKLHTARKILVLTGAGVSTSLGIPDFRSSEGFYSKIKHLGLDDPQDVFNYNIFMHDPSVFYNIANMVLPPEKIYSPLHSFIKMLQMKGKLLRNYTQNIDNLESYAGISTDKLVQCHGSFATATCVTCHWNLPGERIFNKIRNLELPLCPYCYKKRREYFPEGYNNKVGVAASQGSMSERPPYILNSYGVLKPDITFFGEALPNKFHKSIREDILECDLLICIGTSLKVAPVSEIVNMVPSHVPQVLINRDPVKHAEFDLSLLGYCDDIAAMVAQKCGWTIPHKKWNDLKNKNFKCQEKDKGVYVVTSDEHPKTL

| SMILES | IC50 [1] | SI [2] | MGC [3] | residual activity [4] | half-life [5] | MGC [6] | MGC [7] | T1/2 [5] |
| --- | --- | --- | --- | --- | --- | --- | --- | --- |
| COc1cc2ccccc2c2c1OC(=O)CC2 | 128 µM | 85 | 1.5 µM | – | – | – | – | – |
| O=C(O)CCc1c(O)ccc2ccccc12 | ≥ 150 µM | – | > 150 µM | 87% | – | – | – | – |
| O=C1CCc2c(c3c(c4ccccc24)CCC(=O)O3)O1 | 89 µM | 18 | 4.9 µM | 80% | – | – | – | – |
| O=C1CCc2ccc3ccccc3c2O1 | 65 µM | 27 | 2.4 µM | 87% | 6.9 h | – | – | – |
| O=C1CCc2c(ccc3cc(O)ccc23)O1 | ≥ 150 µM | > 39 | 38 µM | 85% | – | – | – | – |
| O=C1CCc2c(ccc3ccccc23)O1 [SPLITOMICIN] | – | – | – | 66% | 7.5 h | 0.49 µM | – | – |
| COc1cc2c(c3ccccc13)CCC(=O)O2 | 44 µM | 24 | 1.8 µM | – | – | – | – | – |
| COc1ccc2c3c(ccc2c1)OC(=O)CC3 | 73 µM | 5 | 13.8 µM | 84% | – | – | – | – |
| O=C1CCc2ccc3c(O)cccc3c2O1 | ≥ 150 µM | > 7 | 21 µM | – | – | – | – | – |
| O=C1CCc2c(ccc3c(O)cccc23)O1 | ≥ 150 µM | > 107 | 16 µM | – | – | – | – | – |
| O=C1CCc2c(c3oc(=O)ccc3c3ccccc23)O1 | ≥ 150 µM | > 29 | – | 83% | – | – | 5.1 µM | – |
| O=C1CCc2c(ccc3ccccc23)N1 | ≥ 150 µM | – | > 150 µM | 92% | – | – | – | No hydrolysis obsd |
| O=C1CC(c2ccccc2)c2c(ccc3ccccc23)O1 (configuration not stated) | – | – | > 150 µM | 90% | – | – | – | – |
| CCN(CC)C(=O)CCc1c(O)ccc2ccccc12 | 125 µM | – | > 150 µM | 88% | – | – | – | – |
| O=C1CCc2c(ccc3c4c(ccc23)OC(=O)CC4)O1 | – | – | > 150 µM | 87% | – | – | – | – |
| OCCCc1c(O)ccc2ccccc12 | ≥ 150 µM | – | > 150 µM | 88% | – | – | – | – |
| O=C1Cc2c(ccc3ccccc23)O1 | 59 µM | – | > 150 µM | – | 12.2 h | – | – | – |
| CNC(=O)CCc1c(O)ccc2ccccc12 | ≥ 150 µM | > 26 | 5.8 µM | – | – | – | – | – |
| COc1ccc2ccc3c(c2c1)CCC(=O)O3 | – | – | > 150 µM | – | – | – | – | – |
| O=C1CCc2cc3ccccc3cc2O1 | ≥ 150 µM | 10 | 15 µM | 85% | – | – | – | – |
| O=C1CCc2c(cc(O)c3ccccc23)O1 | – | – | 11 µM | – | – | – | – | – |

| SMILES | IC50 [1] | SI [2] | MGC [3] | residual activity [4] | half-life [5] | MGC [6] | MGC [7] | T1/2 [5] |
| --- | --- | --- | --- | --- | --- | --- | --- | --- |
| CCOC(=O)C1Cc2c(ccc3ccccc23)OC1=O (configuration not stated) | ≥ 150 µM | – | > 150 µM | 66% | – | – | – | – |
| O=C1CCCc2c(ccc3ccccc23)O1 | 12 µM | – | > 150 µM | 82% | 49.5 h | – | – | – |
| O=C(COc1cccc2ccccc12)ON1C(=O)CCC1=O | ≥ 150 µM | – | > 150 µM | – | – | – | – | – |
| O=C1CCc2c(c(O)cc3ccccc23)O1 | 111 µM | 161 | 0.69 µM | – | – | – | – | – |
| O=C1CCc2c(ccc3ccc4c(c23)CCC(=O)O4)O1 | ≥ 150 µM | – | > 150 µM | – | – | – | – | – |
| O=C1CCc2c(ccc3ccc(O)cc23)O1 | 134 µM | 3 | 48 µM | – | – | – | – | – |
| NC(=O)CCc1c(O)ccc2ccccc12 | 125 µM | 158 | 0.79 µM | 80% | – | – | – | – |
| COC(=O)CCc1c(O)ccc2ccccc12 | – | – | 5.2 µM | 75% | – | – | – | – |
| O=C1CCCc2c1ccc1ccccc21 | 81 µM | – | > 150 µM | – | – | – | – | – |
| O=C1CCc2c(c(OCc3ccccc3)cc3ccccc23)O1 | 27 µM | 29 | 0.97 µM | 17% | – | – | – | – |
| CC(C)(C)OC(=O)NCCOCCOc1cc2ccccc2c2c1OC(=O)CC2 | 86 µM | 13 | 6.4 µM | – | – | – | – | – |
| CC1Cc2c(ccc3ccccc23)OC1=O (configuration not stated) | 52 µM | 10 | 5.4 µM | 94% | – | – | – | – |
| O=c1ccc2ccccc2o1 | – | – | – | 74% | – | – | > 150 µM | – |
| O=C1CCc2c(ccc3ccccc23)S1 | 25 µM | – | > 150 µM | – | 13 h | – | – | – |
| O=C1CCc2ccccc2O1 | – | – | 0.85 µM | 15% | – | – | – | – |
| C=CCC1Cc2c(ccc3ccccc23)OC1=O (configuration not stated) | – | – | > 150 µM | 86% | – | – | – | – |
| COc1cccc2c3c(ccc12)OC(=O)CC3 | – | – | 5.5 µM | – | – | – | – | – |
| O=C1Cc2ccccc2O1 | ≥ 150 µM | > 6 | 24 µM | 89% | – | – | – | – |
| CC(C)CC1Cc2c(ccc3ccccc23)OC1=O (configuration not stated) | – | – | > 150 µM | – | – | – | – | – |
| O=C1OC(=O)c2cccc3cccc1c23 | – | – | > 150 µM | 94% | – | – | – | – |
| O=c1ccc2c(ccc3ccccc32)o1 | 86 µM | – | > 150 µM | 73% | > 100 h | – | – | – |
